≈ marks a conversion by molar mass, not a printed value.
Key:
HaCaT [1] = test: Cytotoxicity against human HaCaT cells assessed as cell viability up to 16 ug/ml after 2 hrs by MTS assay; assay type: cell-based
Method in brief: (§1)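 HaCaT keratinocytes were grown in DMEM with 10% FBS at 37 °C, 5% CO₂. They were exposed in triplicate to 8–256 μg/mL for 2 h, then MTS was added. Background-corrected absorbance was expressed as % viability relative to a DMSO vehicle control.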

Staphylococcus aureus [2] = test: Antimicrobial activity against methicillin-resistant Staphylococcus aureus RCMB 2658 clinical isolate after 20 hrs by broth microdilution method; assay type: functional; settings: RCMB 2658, 20 h
Method in brief: (§2)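 CLSI broth microdilution in cation-adjusted Mueller Hinton broth. Compounds were serially diluted in triplicate and plates held at 37 °C for 20 h. MIC was taken by eye as the lowest concentration with no visible growth, and the average of the triplicate determinations is reported.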

Staphylococcus aureus [3] = test: Bactericidal activity against methicillin-resistant Staphylococcus aureus USA300 assessed as time required to reduce bacterial inoculum to zero colony forming units at 3 times MIC by time kill assay; assay type: functional
Method in brief: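 Samples taken at 2, 4, 6, 8, 10, 12 and 24 h were serially diluted in PBS and plated on trypticase soy agar. Viable CFU/mL were counted after at least 16 h at 37 °C.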

[4] = Aqueous solubility of the compound in PBS after 2 hrs by turbidity assay; assay type: physicochemical
Method in brief: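 Serial dilutions were made […] and diluted 100-fold into PBS. After 2 h, turbidity was read at 540 nm with pre-addition background subtracted. Turbidity was taken as absorbance > blank mean + 3 SD. Solubility limit is the highest concentration with no turbidity.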

Staphylococcus aureus [5] = test: Potency index, ratio of vancomycin MIC to compound MIC for methicillin-resistant Staphylococcus aureus RCMB 2658 clinical isolate; assay type: functional
Staphylococcus aureus [6] = test: Bactericidal activity against methicillin-resistant Staphylococcus aureus USA200 NRS383 clinical isolate after 20 hrs by broth microdilution method; assay type: functional; settings: USA200 NRS383, 20 h
Staphylococcus aureus [7] = test: Antimicrobial activity against methicillin-resistant Staphylococcus aureus USA300 NRS384 clinical isolate after 20 hrs by broth microdilution method; assay type: functional; settings: USA300 NRS384, 20 h; method in brief: as §2
[8] = Apparent permeability across apical to basolateral side in human Caco2 cells at pH 6.5 after 2 hrs by LC/MS/MS analysis; assay type: ADME, cell-based; settings: Caco-2, pH 6.5
Method in brief: (§3)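 Caco-2 cells were grown and differentiated for 3 weeks, fed every 2 days. Compound was added to the apical or basolateral side and measured on the opposite side after 2 h by LC/MS/MS. Apical buffer was pH 6.5 transport buffer (glucose, 10 mM HEPES, HBSS) with 100 μM Lucifer yellow; basolateral buffer was pH 7.4. Lucifer yellow fluorescence checked monolayer integrity. Papp = (dQ/dt)/C₀A; efflux ratio = Papp(B→A)/Papp(A→B).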

[9] = Efflux ratio of apparent permeability from basolateral to apical side over apical to basolateral side in human Caco2 cells after 2 hrs by LC/MS/MS analysis; assay type: ADME, cell-based; settings: Caco-2; method in brief: as §3
Staphylococcus aureus [10] = test: Bactericidal activity against methicillin-resistant Staphylococcus aureus USA400 NRS123 clinical isolate after 20 hrs by broth microdilution method; assay type: functional; settings: USA400 NRS123, 20 h
Staphylococcus aureus [11] = test: Bactericidal activity against methicillin-resistant Staphylococcus aureus NRS119 clinical isolate after 20 hrs by broth microdilution method; assay type: functional; settings: NRS119, 20 h
[12] = Cmax in Sprague-Dawley rat plasma at 50 mg/kg administered via oral gavage measured 24 hrs post dose by LC/MS/MS analysis; assay type: ADME, organism-based; set-up: dose 50 mg/kg, route oral
Method in brief: (§4)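 Male naive Sprague-Dawley rats (n = 3) received a single 50 mg/kg oral gavage dose in 5% ethanol, 45% PEG 400, 50% water. Blood was collected into EDTA-K2 tubes over 24 h post dose. Plasma was protein-precipitated with acetonitrile and parent was quantified by LC/MS/MS to derive PK parameters.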

[13] = Mean residence time in Sprague-Dawley rat plasma at 50 mg/kg administered via oral gavage measured 24 hrs post dose by LC/MS/MS analysis; assay type: ADME, organism-based; method in brief: as §4
[14] = Ratio of non toxic dose for cytotoxicity against human HaCaT cells to MIC for methicillin-resistant Staphylococcus aureus RCMB 2658 clinical isolate; assay type: toxicity, cell-based
Method in brief: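 HaCaT keratinocytes in DMEM with 10% FBS at 37 °C, 5% CO2, exposed for 2 h to 8–256 μg/mL, then MTS read-out. Viability is given as a percentage of the DMSO control, in triplicate. The highest non-toxic concentration is divided by the MRSA MIC.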

Rattus norvegicus [15] = test: Half life in Sprague-Dawley rat plasma at 50 mg/kg administered via oral gavage measured 24 hrs post dose by LC/MS/MS analysis; assay type: ADME, organism-based; settings: in vivo; method in brief: as §4
Rattus norvegicus [16] = test: Elimination rate constant in Sprague-Dawley rat plasma at 50 mg/kg administered via oral gavage by LC/MS/MS analysis; assay type: ADME, organism-based; settings: in vivo; method in brief: as §4
Enterococcus faecium [17] = test: Bactericidal activity against vancomycin-resistant Enterococcus faecium ATCC 700221 after 20 hrs by broth microdilution method; assay type: functional; settings: ATCC 700221, 20 h
[18] = Apparent permeability across basolateral to apical side in human Caco2 cells at pH 7.4 after 2 hrs by LC/MS/MS analysis; settings: Caco-2, pH 7.4
Staphylococcus aureus [19] = test: Bactericidal activity against methicillin-resistant Staphylococcus aureus USA100 NRS382 clinical isolate after 20 hrs by broth microdilution method; assay type: functional; settings: USA100 NRS382, 20 h
Staphylococcus aureus [20] = test: Bactericidal activity against vancomycin-resistant Staphylococcus aureus 10 clinical isolate after 20 hrs by broth microdilution method; assay type: functional; settings: isolate 10, 20 h
Staphylococcus aureus [21] = test: Antimicrobial activity against vancomycin-resistant Staphylococcus aureus 10 clinical isolate after 20 hrs by broth microdilution method; assay type: functional; settings: isolate 10, 20 h; method in brief: as §2
[22] = AUClast in Sprague-Dawley rat plasma at 50 mg/kg administered via oral gavage measured 24 hrs post dose by LC/MS/MS analysis; assay type: ADME, organism-based; set-up: dose 50 mg/kg, time 0 - last, route oral; method in brief: as §4
Staphylococcus aureus [23] = test: Bactericidal activity against methicillin-sensitive Staphylococcus aureus NRS72 clinical isolate after 20 hrs by broth microdilution method; assay type: functional; settings: NRS72, 20 h
HaCaT [24] = test: Cytotoxicity against human HaCaT cells assessed as cell viability up to 64 ug/ml after 2 hrs by MTS assay; assay type: cell-based; method in brief: as §1
Staphylococcus aureus [25] = test: Antimicrobial activity against methicillin-resistant Staphylococcus aureus USA200 NRS383 clinical isolate after 20 hrs by broth microdilution method; assay type: functional; settings: USA200 NRS383, 20 h; method in brief: as §2
Enterococcus faecium [26] = test: Antimicrobial activity against vancomycin-resistant Enterococcus faecium ATCC 700221 after 20 hrs by broth microdilution method; assay type: functional; settings: ATCC 700221, 20 h; method in brief: as §2
Staphylococcus aureus [27] = test: Antimicrobial activity against methicillin-resistant Staphylococcus aureus NRS119 clinical isolate after 20 hrs by broth microdilution method; assay type: functional; settings: NRS119, 20 h; method in brief: as §2
Staphylococcus aureus [28] = test: Antimicrobial activity against methicillin-sensitive Staphylococcus aureus NRS72 clinical isolate after 20 hrs by broth microdilution method; assay type: functional; settings: NRS72, 20 h; method in brief: as §2
Staphylococcus aureus [29] = test: Bactericidal activity against methicillin-resistant Staphylococcus aureus USA300 NRS384 clinical isolate after 20 hrs by broth microdilution method; assay type: functional; settings: USA300 NRS384, 20 h
[30] = Total AUC in Sprague-Dawley rat plasma at 50 mg/kg administered via oral gavage measured 24 hrs post dose by LC/MS/MS analysis; assay type: ADME, organism-based; set-up: dose 50 mg/kg, route oral, time AUCmax; method in brief: as §4
Staphylococcus aureus [31] = test: Antimicrobial activity against methicillin-resistant Staphylococcus aureus USA400 NRS123 clinical isolate after 20 hrs by broth microdilution method; assay type: functional; settings: USA400 NRS123, 20 h; method in brief: as §2
Staphylococcus aureus [32] = test: Antimicrobial activity against methicillin-resistant Staphylococcus aureus USA100 NRS382 clinical isolate after 20 hrs by broth microdilution method; assay type: functional; settings: USA100 NRS382, 20 h; method in brief: as §2
[33] = Tmax in Sprague-Dawley rat plasma at 50 mg/kg administered via oral gavage measured 24 hrs post dose by LC/MS/MS analysis; assay type: ADME, organism-based; method in brief: as §4

## CCCCc1ccc(-c2nc(C)c(/C(C)=N/NC(=N)N)s2)cc1
HaCaT [1]
  Activity: Non-toxic
Staphylococcus aureus [2]
  MIC: 4.8 µg/mL (≈ 14.6 µM)
Staphylococcus aureus [3]
  Time: 6 h

## Cc1nc(-c2ccc(C3=CCCCC3)cc2)sc1-c1ccnc(N)n1
[4]
  solubility kinetic at 2 h: 37 µM (≈ 12.9 µg/mL)
Staphylococcus aureus [5]
  Ratio: 1
Staphylococcus aureus [2]
  MIC: 0.78 µg/mL (≈ 2.24 µM)

## CCCCc1ccc(-c2nc(C)c(-c3ccnc(N=C(N(C)C)N(C)C)n3)s2)cc1
Staphylococcus aureus [2]
  MIC: > 25 µg/mL

## Cc1nc(-c2ccc(C3=CCCCCC3)cc2)sc1-c1ccnc(N)n1
Staphylococcus aureus [2]
  MIC: 3.12 µg/mL (≈ 8.61 µM)

## CCCCc1ccc(-c2nc(C)c(-c3ccnc(NN)n3)s2)cc1
Staphylococcus aureus [6]
  MBC: 2 µg/mL (≈ 5.89 µM)
Staphylococcus aureus [7]
  MIC: 2 µg/mL (≈ 5.89 µM)
[8]
  Papp A→B at 2 h: 1.6 ×10⁻⁶ cm/s
[9]
  efflux ratio at 2 h: 1.8
Staphylococcus aureus [10]
  MBC: 2 µg/mL (≈ 5.89 µM)
[4]
  solubility kinetic at 2 h: 55 µM (≈ 18.7 µg/mL)
Staphylococcus aureus [11]
  MBC: 2 µg/mL (≈ 5.89 µM)
[12]
  Cmax: 9330 ng/mL
[13]
  MRT: 7.74 h
[14]
  selectivity ratio: 160
Rattus norvegicus [15]
  t1/2: 8.24 h
Rattus norvegicus [16]
  Kel: 0.19 h⁻¹
Enterococcus faecium [17]
  MBC: 8 µg/mL (≈ 23.6 µM)
[18]
  Papp B→A at 2 h: 2.8 ×10⁻⁶ cm/s
Staphylococcus aureus [19]
  MBC: 4 µg/mL (≈ 11.8 µM)
Staphylococcus aureus [20]
  MBC: 2 µg/mL (≈ 5.89 µM)
Staphylococcus aureus [21]
  MIC: 1 µg/mL (≈ 2.95 µM)
Staphylococcus aureus [2]
  MIC: 0.4 µg/mL (≈ 1.18 µM)
[22]
  AUC(0-t) at 24 h: 83200 ng·h/mL
Staphylococcus aureus [23]
  MBC: 8 µg/mL (≈ 23.6 µM)
HaCaT [24]
  Activity: Non-toxic
Staphylococcus aureus [25]
  MIC: 2 µg/mL (≈ 5.89 µM)
Enterococcus faecium [26]
  MIC: 2 µg/mL (≈ 5.89 µM)
Staphylococcus aureus [27]
  MIC: 2 µg/mL (≈ 5.89 µM)
Staphylococcus aureus [28]
  MIC: 2 µg/mL (≈ 5.89 µM)
Staphylococcus aureus [29]
  MBC: 2 µg/mL (≈ 5.89 µM)
[30]
  AUC at 24 h: 100000 ng·h/mL
Staphylococcus aureus [31]
  MIC: 2 µg/mL (≈ 5.89 µM)
Staphylococcus aureus [32]
  MIC: 2 µg/mL (≈ 5.89 µM)
[33]
  Tmax: 4.67 h
Staphylococcus aureus [3]
  Time: 2 h

## CCCCc1ccc(-c2nc(C)c(-c3ccnc(N4CCCC4)n3)s2)cc1
Staphylococcus aureus [2]
  MIC: > 25 µg/mL

## CCCCc1ccc(-c2nc(C)c(-c3ccn4ncnc4n3)s2)cc1
Staphylococcus aureus [2]
  MIC: > 25 µg/mL

## CCCCc1ccc(-c2nc(C)c(-c3ccnc(NC#N)n3)s2)cc1
Staphylococcus aureus [2]
  MIC: 18.7 µg/mL (≈ 53.5 µM)

## Cc1nc(-c2ccc(-c3ccsc3)cc2)sc1-c1ccnc(N)n1
[4]
  solubility kinetic at 2 h: 8.5 µM (≈ 2.98 µg/mL)
Staphylococcus aureus [2]
  MIC: 6.25 µg/mL (≈ 17.8 µM)

## CCCCc1ccc(-c2nc(C)c(-c3ccnc(NC)n3)s2)cc1
Staphylococcus aureus [2]
  MIC: > 25 µg/mL

## CCCCc1ccc(-c2nc(C)c(-c3ccnc(NC(=N)N)n3)s2)cc1
Staphylococcus aureus [2]
  MIC: 1.56 µg/mL (≈ 4.26 µM)

## Cc1nc(-c2ccc(/C=C/C3CCCCC3)cc2)sc1-c1ccnc(N)n1
Staphylococcus aureus [2]
  MIC: 3.12 µg/mL (≈ 8.29 µM)

## CCCCc1ccc(-c2nc(C)c(-c3ccnc(-c4cccnc4)n3)s2)cc1
Staphylococcus aureus [2]
  MIC: 17.2 µg/mL (≈ 44.5 µM)

## Cc1nc(-c2ccc(C=C3CCCCC3)cc2)sc1-c1ccnc(N)n1
Staphylococcus aureus [2]
  MIC: 1.56 µg/mL (≈ 4.3 µM)

— ChEMBL document CHEMBL3826892, “Second-Generation Phenylthiazole Antibiotics with Enhanced Pharmacokinetic Properties” (J Med Chem, 2016)
